Shown are actives, neighbours in structure and some others; about 5.8% of the full set was active somewhere.
GASC1 inh – inhibitors of GASC-1 (KDM4C) histone demethylase, primary screen, biochemical, single concentration HTS. GST-KDM4C 2-372, H3K9me3 peptide, LANCE TR-FRET. inhibition, % at 12.5 µM. hit rate 0.15% among 96,000;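 active = mean replicate inhibition above about 25%, with at least 55% of replicates also reaching it, limit read from the data, passing the limit was not always enough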
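material = GST-tagged GASC-1 (JMJD2C) catalytic fragment, aa 2-372 | amount = enzyme final amount 10 nM | medium = HEPES buffer, pH 7.5, plus ascorbate | also added = H3K9me3 peptide substrate, Fe(II), 2-oxoglutarate | dosing = single dose | times = 30 min demethylation and 1 h detection at room temperature | detection = LANCE TR-FRET | read-out basis = Fall in 671/618 emission ratio as inhibition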
Pf Dd2 inh – P. falciparum Dd2 growth inhibitors, primary screen, SYBR Green fluorescence, single dose replicates. 72 h; active compounds read low. hit rate 2.3% among 94,000. activity change, % at 10 µM; in the data active = activity change below about -80%
IDH1 R132H inh – inhibitors of IDH1 R132H reductase, primary screen, biochemical, plate reader, single point. Isocitrate dehydrogenase [NADP] cytoplasmic (Homo sapiens), O75874. hit rate 0.18% among 70,000. diaphorase/resazurin fluorescence, 60 min. inhibition, % at 10 µM; in the data active = inhibition above about 34%
Target sequence (O75874 whole entry R132H): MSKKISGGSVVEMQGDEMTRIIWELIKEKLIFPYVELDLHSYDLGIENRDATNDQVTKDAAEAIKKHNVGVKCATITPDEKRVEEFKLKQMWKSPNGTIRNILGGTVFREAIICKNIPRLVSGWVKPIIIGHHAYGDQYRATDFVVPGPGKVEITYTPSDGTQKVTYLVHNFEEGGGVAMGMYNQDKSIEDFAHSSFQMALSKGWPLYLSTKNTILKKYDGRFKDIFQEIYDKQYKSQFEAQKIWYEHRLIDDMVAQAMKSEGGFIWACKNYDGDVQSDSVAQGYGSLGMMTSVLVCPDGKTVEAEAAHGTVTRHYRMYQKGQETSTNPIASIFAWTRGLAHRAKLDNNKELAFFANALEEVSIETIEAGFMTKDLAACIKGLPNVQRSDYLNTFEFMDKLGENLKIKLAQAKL
T cruzi growth – T. cruzi intracellular proliferation inhibitors, primary screen, cell-based, beta-gal Tulahuen parasites, NIH3T3 host, luminescence; T. cruzi beta-gal in NIH3T3, GalScreen luminescence, 90 h; inhibition, % at 8.34 µM; hit rate 5.9% among 77,000;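 active = mean inhibition above about 93%, with at least 55% of replicates each passing it, limit read from the data, passing the limit was not always enough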
Large screens that a line does not name were inactive.

C[C@@H]1CCCCO[C@H](CN(C)C(=O)NC2CCCCC2)[C@@H](C)CN([C@H](C)CO)C(=O)c2cc(NC(=O)Nc3ccc(C(F)(F)F)cc3)ccc2O1	none (no result: IDH1 R132H inh)
CCc1nc(N2[C@H](C#N)[C@H](c3ccccc3-c3ccccc3F)[C@H]2CO)sc1C	Pf Dd2 inh -85.9 (no result: IDH1 R132H inh, T cruzi growth)
C[C@@H]1CN([C@@H](C)CO)C(=O)c2cccc(NC(=O)CCCCCC(=O)Nc3ccccc3N)c2O[C@@H]1CN(C)C(=O)Nc1ccc(C(F)(F)F)cc1	Pf Dd2 inh -90 (no result: IDH1 R132H inh, T cruzi growth)
COc1ccc(C(=O)Nc2ccc3c(c2)OC[C@@H](C)N(C(C)=O)C[C@@H](C)[C@H](OC)CN(C)C3=O)cc1	none
Cc1ccc(S(=O)(=O)N(C)C[C@@H]2OCCCC[C@@H](C)Oc3ccc(NC(=O)Nc4cccc5ccccc45)cc3C(=O)N([C@@H](C)CO)C[C@@H]2C)cc1	Pf Dd2 inh -82.1 (no result: IDH1 R132H inh, T cruzi growth)
O=C(CSc1nnc(-c2ccco2)n1-c1ccccc1)c1ccc2c(c1)OCCO2	none (no result: GASC1 inh, Pf Dd2 inh, T cruzi growth)
C[C@@H]1CCCCO[C@@H](CN(C)C(=O)C2CCCCC2)[C@@H](C)CN([C@H](C)CO)C(=O)c2cc(NC(=O)Cc3ccccc3)ccc2O1	none
CC1(C)COC(CCC/C=N/NC(=O)c2ccc(C(=O)NO)cc2)OC1	none (no result: GASC1 inh, Pf Dd2 inh, T cruzi growth)
COc1ccc(-c2ccc3c(c2)O[C@H](CN(C)C)[C@H](C)CN([C@H](C)CO)S3(=O)=O)cc1	none
C[C@@H]1CN([C@@H](C)CO)S(=O)(=O)c2ccc(/C=C/c3ccccc3)cc2O[C@@H]1CN(C)C	none
C[C@H](CO)N1C[C@H](C)[C@@H](CN(C)S(=O)(=O)c2ccc(F)cc2)Oc2ncc(-c3ccncc3)cc2C1=O	none
N#C[C@@H]1[C@@H](c2ccccc2-c2ccccc2F)[C@H](CO)N1C(=O)C1CC1	Pf Dd2 inh -87.9 (no result: IDH1 R132H inh, T cruzi growth)
C[C@H]1CN([C@@H](C)CO)C(=O)c2c(c3ccccc3n2C)-c2ccccc2CO[C@H]1CN(C)S(=O)(=O)c1ccc(Cl)cc1	Pf Dd2 inh -86
C[C@@H]1CN([C@@H](C)CO)C(=O)c2cc(NC(=O)Nc3ccc(F)cc3)ccc2O[C@@H](C)CCCCO[C@@H]1CN(C)C(=O)C1CCCCC1	Pf Dd2 inh -85 (no result: IDH1 R132H inh)
C[C@H](CO)N1C[C@H](C)[C@@H](CN(C)Cc2ccc(C(=O)Nc3ccccc3N)cc2)Oc2c(NC(=O)Nc3ccccc3)cccc2C1=O	Pf Dd2 inh -86.0 (no result: IDH1 R132H inh)
C[C@H](CO)N1C[C@H](C)[C@H](CN(C)S(=O)(=O)c2ccc(Cl)cc2)OCc2ccccc2-c2c(n(C)c3ccccc23)C1=O	Pf Dd2 inh -94 (no result: GASC1 inh, IDH1 R132H inh, T cruzi growth)
C[C@H]1CN([C@@H](C)CO)C(=O)c2cc(NC(=O)Cc3cn(C)c4ccccc34)ccc2O[C@H]1CN(C)S(=O)(=O)c1cccs1	Pf Dd2 inh -90
C[C@@H]1CCCCO[C@H](CN(C)C(=O)Nc2ccc(C(F)(F)F)cc2)[C@H](C)CN([C@H](C)CO)C(=O)c2cc(NC(=O)Nc3cccc4ccccc34)ccc2O1	Pf Dd2 inh -87 (no result: IDH1 R132H inh)
Cn1cnc(CCNC(=O)C[C@@H]2CC[C@@H]3[C@H](COC[C@H](O)CN3C(=O)C3CC3)O2)c1	none (no result: IDH1 R132H inh)
COc1ccc2c3c([nH]c2c1)[C@H](CO)N(C(=O)CN(C)C)CC31CCN(Cc2ccccc2)CC1	Pf Dd2 inh -82.0 (no result: IDH1 R132H inh, T cruzi growth)
C[C@@H]1CN([C@H](C)CO)C(=O)c2cc(NC(=O)Nc3ccc(C(F)(F)F)cc3)ccc2O[C@H]1CN(C)C(=O)Nc1cccc2ccccc12	Pf Dd2 inh -95
Cc1ccc(S(=O)(=O)N(C)C[C@@H]2Oc3c(NC(=O)CCCCCC(=O)Nc4ccccc4N)cccc3C(=O)N([C@@H](C)CO)C[C@H]2C)cc1	Pf Dd2 inh -87.6 (no result: T cruzi growth)
COc1ccc(C#Cc2ccc3c(c2)O[C@H](CN(C)S(=O)(=O)c2ccccc2F)[C@H](C)CN([C@@H](C)CO)S3(=O)=O)cc1	none (no result: T cruzi growth)

Compound activity (PubChem BioAssay)
